Test system: MS2 coat protein
Experiment: apparent Kd, MS2 coat protein; higher = weaker binding; RNA-MaP array; FMN 200 µM where present
Outline: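 Apparent Kd: the median of filtered binding-curve fits from single clusters. Designs were transcribed on Illumina sequencing-chip clusters by stalled E. coli RNA polymerase and titrated with SNAP-549-labelled MS2 coat protein from 0.7 or 1.5 nM, doubling to 3 µM, in 100 mM Tris-HCl pH 7.5, 80 mM KCl, 4 mM MgCl2, BSA, DTT, yeast tRNA and Tween-20. Each series ran without and then with constant ligand, and green signal was normalised to red-channel RNA signal and control-cluster median Fmax.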

[1] = designed as: OFF switch for flavin mononucleotide, no ligand
[2] = ligand present: flavin mononucleotide, designed as: OFF switch for flavin mononucleotide
[3] = designed as: ON switch for flavin mononucleotide, no ligand
[4] = ligand present: flavin mononucleotide, designed as: ON switch for flavin mononucleotide

Sequence	apparent Kd [1] [nM]	apparent Kd [2] [nM]	apparent Kd [3] [nM]	apparent Kd [4] [nM]
UUUAUGUAAGGAUAUGCGGGCGGGCGCGUUUGUGUUUGUUUGUAGAAGGUACAUGAGGAUCACCCAUGUAGUGG	133	169		
UUUAUGUAAGGAUAUGCGGGCGGGCGUGAAAAUGUUUGUUUGUAGAAGGUACAUGAGGAUCACCCAUGUAGUGG	145	201		
UUUAUUUAGGCAGGAUAUACAUGUAUAUAUAAUUUUUUAUAUAUUAUUACAUGAGGAUCACCCAUGUAGAAGGGCCUUAUUAUA	41.9	54.7		
UUUAUUUUGCAAGGAUAUGUUUAAUUUUAGUUUCCUUACACAUGAGGAUCACCCAUGUUAUACUUACAGAAGGUGCGUAAUUUU	130	103		
UUUAUUUUUACAGGAUAUCAUCUAUAUAUCACAUGCACAUGUUUACAUGAGGAUCACCCAUGUUUUGAGAAGGGUAAUGAAACA			79.6	59
UUUCGGCAUGUAGGAUAUGGGUCCGAUUAGGAUUUAGAAGGACAUGAGGAUCACCCAUGUGCAUUUAAUUGGUCAUUACCUUUU	62.9	74		
UUUGCAUUCCGAGGAUAUUCAUAUAAUAAAUAAACAUGAGGAUCACCCAUGUGGCGAAAGCCUAGGGAGAAGGCGGAAUGCUUU			184	22
UUUGCAUUCCGAGGAUAUUCAUAUAAUAAAUAAACAUGAGGAUCACCCAUGUGGCGAUAGCCUAGGGAGAAGGCGGUUUGCUUU			87.7	29.6
UUUGGGUGGCUGGAGGAUAUUCGAGUGGUUACAUGAGGAUCACCCAUGUGUCGCGCGGUACGCGAGGAGAAGGCUGGCGGCCGUU			79.7	37
UUUGUGUCAGGAUAUGAGUAGUAGAACAAUAGUACUACUACUCAGAAGGGACAUGAGGAUCACCCAUGUUCCUC	19.3	88.3		
UUUUAACAUGAGGAUCACCCAUGUGAGGAUAUCGAAAUUUAUAUUAAUAUUAUUAAAACGAGAAGGCACAUUUU	63.1	82.8		
UUUUAACAUGAGGAUCACCCAUGUGAGGAUAUCGAAAUUUAUAUUAAUAUUAUUAAUACGAGAAGGCACAUUUU	36.9	61.8		
UUUUAACAUGAGGAUCACCCAUGUGAGGAUAUCGAAAUUUAUAUUUAUAUUAAUUUAUCGAGAAGGCACAUUUU	149	164		
UUUUAACAUGAGGAUCACCCAUGUGAGGAUAUCGAAAUUUAUAUUUAUAUUAAUUUUACGAGAAGGCACAUUUU	112	125		
UUUUCGCGCGCAGGAUAUCCCAUGUGGUUCACACAUGAGGAUCACCCAUGUUUCACCCAUGUGCGGGAGAAGGGUGCGCGUUUC			368	189
UUUUGGCAUGUAGGAUAUGGGUCCGAUUAGGAUUUAGAAGGACAUGAGGAUCACCCAUGUGCAUUUAAUUGGUCUUUAUUUUUU	64.1	85.6		
UUUUUACAUGAGGAUCACCCAUGUCAGGAUAUCCUUAUAUUUUAUUAUUUUAUUUUUUGGAGAAGGGACUAUUA	367	225		
UUUUUACAUGAGGAUCACCCAUGUCAGGAUAUGAUUAUAUUUUAUUAUUUUAUUUUUUUCAGAAGGGACUAUUA	117	56.9		
UUUUUACUUGCAGGAUAUGGAGACAUGAGGAUCACCCAUGUAUGAGGAGCUAAAUUAUGCUGUGGCCAGAAGGGUAUUGUUCUU			66.6	58.8
UUUUUAGCAGGAUAUAUCCACGACCACAUGAGGAUCACCCAUGUGGCCGCUUGAGGUUGUAUAGAAGGGCUUUUUU	14	14.8		
UUUUUAUAACAAGGAUAUACUAAACAUGAGGAUCACCCAUGUAAUAUUAUGAGUGAGAGAGAGAAGUAGAAGGUGUAUUAUUUU	96	120		
UUUUUAUUUAUAGGAUAUGGAAACAUGAGGAUCACCCAUGUAUGAUAAGAUAAAUUAUGAUAUGGCCAGAAGGAUAUUAUUUUU			31	34.8
UUUUUCUCAGGAUAUACAUGAGGAUCACCCAUGUAUAUUAGGAAUAAUACAUGGGAAUGUAGAAGGGAGCUCAU	128	98.4		
UUUUUGUCAGGAUAUGAGUAGUAGUACUAUUGUUUUAUUAUUUAGAAGGGACAUGAGGAUCACCCAUGUUUCUC	14.9	15.9		
UUUUUGUGAGGAUAUGGAAUAUCUUCUAUUUAUUAUUAAUUCCAGAAGGCACAUGAGGAUCACCCAUGUAUUUU	19.9	25.2		
UUUUUGUGAGGAUAUUAGUAGUAAAUAAAUAAAAUUAUUACUGAGAAGGCACAUGAGGAUCACCCAUGUUCCUU	14.8	68.1		
UUUUUUUUAUGAGGAUAUAUUUUACAUACAAAACAUGAGGAUCACCCAUGUGUUGUCCCAUGUUUAUAGAAGGCAUUUUUUUUU			418	598

Source: the EternaBench riboswitch data
